Experimental data: ChEMBL document CHEMBL2150857, “Design, synthesis and biological evaluation of 5-hydroxy, 5-substituted-pyrimidine-2,4,6-triones as potent inhibitors of gelatinases MMP-2 and MMP-9” (Eur J Med Chem, 2012)
pIC50: −log10 of the molar value.

How the values were obtained:
[1] = molecular target: T1, 72 kDa type IV collagenase (Homo sapiens, UniProt P08253); assay: Inhibition of MMP2 using Mca-Pro-Leu-Gly-Leu-Dpa-Ala-Arg as substrate incubated for 30 mins prior to substrate addition measured after 3 hrs by fluorimetric assay
How it was run: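 It is preincubated with inhibitor at 25 °C for 30 min. Substrate is added from a 25 μM solution and incubated 3 h at 37 °C. Acetic acid quench, fluorescence ex 340/em 405 nm. IC50 from 6 concentrations in triplicate, two runs.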
Target sequence in this assay (P08253 whole entry): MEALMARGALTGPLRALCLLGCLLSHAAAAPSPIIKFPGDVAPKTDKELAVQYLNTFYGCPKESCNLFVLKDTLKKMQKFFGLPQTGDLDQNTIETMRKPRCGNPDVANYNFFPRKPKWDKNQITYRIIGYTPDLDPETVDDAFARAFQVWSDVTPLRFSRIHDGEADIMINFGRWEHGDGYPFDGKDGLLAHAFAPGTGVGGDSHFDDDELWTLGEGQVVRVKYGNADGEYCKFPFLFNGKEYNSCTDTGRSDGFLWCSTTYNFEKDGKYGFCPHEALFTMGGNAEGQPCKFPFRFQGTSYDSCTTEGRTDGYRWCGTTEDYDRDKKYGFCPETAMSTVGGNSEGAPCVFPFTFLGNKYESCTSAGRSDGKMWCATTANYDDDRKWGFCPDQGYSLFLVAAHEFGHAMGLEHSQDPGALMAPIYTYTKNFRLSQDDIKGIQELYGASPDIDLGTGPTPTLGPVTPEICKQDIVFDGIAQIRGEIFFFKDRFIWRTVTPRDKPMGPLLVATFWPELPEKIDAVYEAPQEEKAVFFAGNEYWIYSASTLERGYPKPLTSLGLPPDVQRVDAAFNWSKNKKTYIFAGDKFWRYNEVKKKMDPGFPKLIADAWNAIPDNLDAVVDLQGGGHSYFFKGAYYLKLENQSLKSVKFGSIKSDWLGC

Neutrophil collagenase [2] = molecular target: T2, Neutrophil collagenase (Homo sapiens, UniProt P22894); assay: Inhibition of recombinant MMP8 catalytic site using Mca-Pro-Leu-Gly-Leu-Dpa-Ala-Arg as substrate incubated for 30 mins prior to substrate addition measured after 3 hrs by fluorimetric assay
How it was run: (§1)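 Recombinant catalytic-domain MMP-8 or MMP-9 (500 pM enzyme solution) is used in Tris-HCl 0.1 M pH 7.5, 0.1 M NaCl, 10 mM CaCl2, 0.05% Brij35, 1 mM APMA. Preincubated with inhibitor 30 min at 25 °C, then substrate (25 μM solution) 3 h at 37 °C. Acetic acid stop, fluorescence 340/405 nm. IC50 from six concentrations in triplicate, run twice.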
Target sequence in this assay (P22894 whole entry): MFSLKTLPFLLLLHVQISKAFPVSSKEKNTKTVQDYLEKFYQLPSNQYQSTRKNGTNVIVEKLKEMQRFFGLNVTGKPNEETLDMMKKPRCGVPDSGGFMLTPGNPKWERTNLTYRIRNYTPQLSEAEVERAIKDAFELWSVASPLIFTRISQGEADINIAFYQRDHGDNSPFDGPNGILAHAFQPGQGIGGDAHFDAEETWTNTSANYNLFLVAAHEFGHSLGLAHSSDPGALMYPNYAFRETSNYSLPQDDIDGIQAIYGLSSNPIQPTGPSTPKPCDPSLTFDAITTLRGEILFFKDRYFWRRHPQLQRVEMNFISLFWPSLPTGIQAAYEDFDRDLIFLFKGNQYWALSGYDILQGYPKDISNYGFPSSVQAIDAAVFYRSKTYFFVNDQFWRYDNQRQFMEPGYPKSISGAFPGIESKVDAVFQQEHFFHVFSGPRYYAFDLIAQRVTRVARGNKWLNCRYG

[3] = molecular target: T3, Matrix metalloproteinase-9 (Homo sapiens, UniProt P14780); assay: Inhibition of recombinant MMP9 catalytic site using Mca-Pro-Leu-Gly-Leu-Dpa-Ala-Arg as substrate incubated for 30 mins prior to substrate addition measured after 3 hrs by fluorimetric assay; how it was run: as §1
T3 sequence (P14780 whole entry): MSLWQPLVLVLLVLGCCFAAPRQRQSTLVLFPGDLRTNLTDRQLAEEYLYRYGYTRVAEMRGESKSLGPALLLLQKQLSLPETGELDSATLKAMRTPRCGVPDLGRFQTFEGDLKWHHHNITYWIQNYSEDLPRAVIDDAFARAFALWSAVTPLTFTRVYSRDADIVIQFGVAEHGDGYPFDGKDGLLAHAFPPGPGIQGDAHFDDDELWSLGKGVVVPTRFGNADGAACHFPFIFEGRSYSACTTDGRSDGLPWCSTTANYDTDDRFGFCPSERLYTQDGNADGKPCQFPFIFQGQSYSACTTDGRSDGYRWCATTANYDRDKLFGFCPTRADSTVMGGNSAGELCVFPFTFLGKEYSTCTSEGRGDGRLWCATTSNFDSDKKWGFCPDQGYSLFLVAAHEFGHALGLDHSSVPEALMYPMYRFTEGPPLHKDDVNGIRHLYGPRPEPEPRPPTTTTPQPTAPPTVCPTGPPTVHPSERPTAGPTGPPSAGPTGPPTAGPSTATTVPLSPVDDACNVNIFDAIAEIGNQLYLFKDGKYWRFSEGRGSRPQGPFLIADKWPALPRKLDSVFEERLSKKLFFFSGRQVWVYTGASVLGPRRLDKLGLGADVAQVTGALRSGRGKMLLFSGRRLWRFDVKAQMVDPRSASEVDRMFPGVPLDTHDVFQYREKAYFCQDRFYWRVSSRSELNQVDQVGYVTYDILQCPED

[4] = molecular target: T1, 72 kDa type IV collagenase; assay: Inhibition of MMP2 using Mca-Pro-Leu-Gly-Leu-Dpa-Ala-Arg as substrate at 100 uM incubated for 30 mins prior to substrate addition measured after 3 hrs by fluorimetric assay
How it was run: (§2)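 Buffer: Tris-HCl 0.1 M pH 7.5, 0.1 M NaCl, 10 mM CaCl2, 0.05% Brij35, 1 mM APMA. Compound and enzyme 30 min at 25 °C, then substrate (25 μM solution) 3 h at 37 °C. Acetic acid quench, fluorescence ex 340/em 405 nm.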
Target sequence in this assay (P08253 110-660 limits assumed): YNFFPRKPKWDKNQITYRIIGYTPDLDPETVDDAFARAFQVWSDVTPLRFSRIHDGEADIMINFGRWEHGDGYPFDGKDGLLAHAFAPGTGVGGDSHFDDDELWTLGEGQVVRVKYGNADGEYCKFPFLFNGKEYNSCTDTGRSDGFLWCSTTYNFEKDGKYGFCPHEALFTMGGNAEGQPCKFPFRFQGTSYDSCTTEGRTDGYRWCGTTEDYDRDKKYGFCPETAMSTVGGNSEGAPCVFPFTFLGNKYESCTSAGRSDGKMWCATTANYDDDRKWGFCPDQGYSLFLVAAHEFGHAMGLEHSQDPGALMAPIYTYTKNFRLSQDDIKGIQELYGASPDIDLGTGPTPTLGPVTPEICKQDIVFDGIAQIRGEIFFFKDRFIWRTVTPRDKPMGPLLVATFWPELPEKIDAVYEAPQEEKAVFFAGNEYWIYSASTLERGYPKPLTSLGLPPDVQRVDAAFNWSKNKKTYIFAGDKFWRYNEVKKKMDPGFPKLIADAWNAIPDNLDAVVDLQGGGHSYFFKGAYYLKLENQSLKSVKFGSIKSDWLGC

Neutrophil collagenase [5] = molecular target: T2, Neutrophil collagenase; assay: Inhibition of recombinant MMP8 catalytic site using Mca-Pro-Leu-Gly-Leu-Dpa-Ala-Arg as substrate at 100 uM incubated for 30 mins prior to substrate addition measured after 3 hrs by fluorimetric assay
How it was run: (§3)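 Percent inhibition against control at a single concentration is measured on recombinant catalytic-domain MMP-8 or MMP-9 (500 pM enzyme solution). Tris-HCl 0.1 M pH 7.5 buffer with NaCl, CaCl2, Brij35, 1 mM APMA. Compound and enzyme 30 min at 25 °C, then substrate (25 μM solution) 3 h at 37 °C. Acetic acid stop, fluorescence 340/405 nm.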
Target sequence in this assay (P22894 101-467 limits assumed): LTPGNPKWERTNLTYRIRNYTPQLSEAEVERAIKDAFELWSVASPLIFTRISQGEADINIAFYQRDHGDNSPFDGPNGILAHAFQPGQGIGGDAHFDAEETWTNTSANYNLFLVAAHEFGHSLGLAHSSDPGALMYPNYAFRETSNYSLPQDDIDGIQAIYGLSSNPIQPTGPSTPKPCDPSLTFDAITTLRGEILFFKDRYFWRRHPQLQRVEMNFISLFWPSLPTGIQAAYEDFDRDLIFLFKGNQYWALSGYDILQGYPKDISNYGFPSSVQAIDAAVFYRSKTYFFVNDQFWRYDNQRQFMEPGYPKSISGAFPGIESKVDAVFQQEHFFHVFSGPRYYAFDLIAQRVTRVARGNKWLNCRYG

[6] = molecular target: T3, Matrix metalloproteinase-9; assay: Inhibition of recombinant MMP9 catalytic site using Mca-Pro-Leu-Gly-Leu-Dpa-Ala-Arg as substrate at 100 uM incubated for 30 mins prior to substrate addition measured after 3 hrs by fluorimetric assay; how it was run: as §3
[7] = molecular target: T3, Matrix metalloproteinase-9; assay: Inhibition of recombinant MMP9 catalytic site using Mca-Pro-Leu-Gly-Leu-Dpa-Ala-Arg as substrate at 10 uM incubated for 30 mins prior to substrate addition measured after 3 hrs by fluorimetric assay; how it was run: as §3
[8] = molecular target: T1, 72 kDa type IV collagenase; assay: Inhibition of MMP2 using Mca-Pro-Leu-Gly-Leu-Dpa-Ala-Arg as substrate at 10 uM incubated for 30 mins prior to substrate addition measured after 3 hrs by fluorimetric assay; how it was run: as §2
Target sequence in this assay (P08253 110-660 limits assumed): as the sequence (P08253 110-660 limits assumed) above

Row | Compound | pIC50 [1] | pIC50 (Neutrophil collagenase [2]) | pIC50 [3] | further results
1 | O=C1NC(=O)C(O)(CC(=O)c2ccc(-c3ccsc3)cc2)C(=O)N1 | 6.74 | 6.82 | 6.80 | 
2 | O=C(Cc1ccc(-c2ccccc2)cc1)CC1(O)C(=O)NC(=O)NC1=O |  |  |  | inhibition [4]: 10%; inhibition (Neutrophil collagenase [5]): 26%; inhibition [6]: 21%
3 | CC(=O)C(c1ccc(-c2ccccc2)cc1)C1(O)C(=O)NC(=O)NC1=O (centres undefined) |  |  |  | inhibition [4]: 38%; inhibition (Neutrophil collagenase [5]): 71%; inhibition [6]: 28%
4 | CC(=O)c1ccc(-c2ccc(C(=O)CC3(O)C(=O)NC(=O)NC3=O)cc2)cc1 | 7.52 | 6.96 | 6.77 | 
5 | O=C1NC(=O)C(O)(CC(=O)c2ccc(-c3ccc(Cl)cc3)cc2)C(=O)N1 | 6.56 | 6.57 | 7.18 | 
6 | CN(C)C(=O)c1ccc(-c2ccc(C(=O)CC3(O)C(=O)NC(=O)NC3=O)cc2)cc1 | 5.87 | 5.69 | 5.52 | 
7 | CS(=O)(=O)c1ccc(-c2ccc(C(=O)CC3(O)C(=O)NC(=O)NC3=O)cc2)cc1 | 7.24 | 7.18 | 6.19 | 
8 | O=C1NC(=O)C(O)(CC(=O)c2ccc(-c3ccc(CO)cc3)cc2)C(=O)N1 | 6.83 | 6.68 | 6.25 | 
9 | O=C1NC(=O)C(O)(CC(=O)c2ccc(C(F)(F)F)cc2)C(=O)N1 |  |  |  | inhibition [7]: 11%
10 | O=C1NC(=O)C(O)(CC(=O)c2ccc(-c3ccc(OC(F)(F)F)cc3)cc2)C(=O)N1 | 6.84 | 6.15 | 7.68 | 
11 | O=C1NC(=O)C(O)(CC(=O)c2ccc([N+](=O)[O-])cc2)C(=O)N1 |  | 4.20 |  | inhibition [8]: 0%; inhibition [7]: 8%
12 | O=C1NC(=O)C(O)(CC(=O)c2ccc(-c3cccc([N+](=O)[O-])c3)cc2)C(=O)N1 | 5.09 | 5.59 | 4.56 | 
13 | Cc1ccc(-c2ccc(C(=O)CC3(O)C(=O)NC(=O)NC3=O)cc2)cc1 | 6.52 | 6.47 | 6.99 | 
14 | COc1ccc(-c2ccc(C(=O)CC3(O)C(=O)NC(=O)NC3=O)cc2)cc1 | 6.92 | 6.74 | 6.85 | 
15 | O=C1NC(=O)C(O)(CC(=O)c2ccccc2)C(=O)N1 |  |  |  | inhibition [8]: 0%
16 | CSc1ccc(-c2ccc(C(=O)CC3(O)C(=O)NC(=O)NC3=O)cc2)cc1 | 6.92 | 6.50 | 7.07 | 
